Dynein transport – blocks dynein driven cargo transport along microtubules; 3617.4 mouse cells, GR-EGFP nuclear translocation imaging; test concentration mostly 20 µM; stimulated with dexamethasone, 1 µM; active compounds read low; z-score, hits read low; hit rate 0.47% among 220,000;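 active = plate z-score of nuclear minus cytoplasmic receptor signal below a set negative limit, without overly bright fluorescence or cell loss, cut at about -3.5 in these data, passing the limit was not always enough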;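 note: z-score of nuclear minus cytoplasmic ring GR-EGFP intensity difference per well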
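Buffer or medium: Induction medium lacking tetracycline, stripped serum | Also added: Dexamethasone agonist, 1.0 µM final, for 30 min | Timing: 48 h induction, 1 h compound, 30 min dex at 37 °C | Detection: Formaldehyde fixation, Hoechst nuclear stain, 10x automated fluorescence imaging | Measure: Nuclear versus cytoplasmic GR-EGFP signal, averaged per well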
UPR XBP1 act – adaptive UPR (XBP1) activation | CHO-XBP1 luciferase reporter, IRE1-XBP1 UPR activation, luminescence; percent of tunicamycin response, DMSO as zero | activation, % at 20 µM | hit rate 0.33% among 330,000;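 active = versus positive control, 20 µM dose yields 30% or more activation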;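 note: 100% = tunicamycin at 10 µg/mL and 0% = DMSO only wells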
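incubation = overnight seeding at 37 °C, 6 h compound treatment at 37 °C | assay system = CHO-XBP1 cells stably carrying IRE1-XBP1-driven luciferase reporter | input = 1000 cells per well | detection = luciferase luminescence | dosing = single point, 20 µM final compound, 1% DMSO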
CHOP inhibitor – inhibitors of CHOP induction in ER stress response | inhibition, % at 10 µM | hit rate 3.8% among 220,000 | CHO-K1 CHOP-promoter luciferase, tunicamycin-induced, 15-18 h | AID 2732;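 active = compounds that reduced the stress-induced luciferase reporter signal by more than about 70% of percent inhibition, limit read from the data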;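 note: 0% = tunicamycin plus vehicle and 100% = wells without tunicamycin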
L major viab – Leishmania major promastigote growth inhibition; AID 1063; inhibition, % at 10 µM; hit rate 9% among 200,000; Leishmania major promastigotes, resazurin fluorescence viability; in the data active = inhibition above about 50%;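 note: promastigotes grown with compound for 44 hours at 28 °C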
T cruzi inh – T. cruzi replication inhibition; T. cruzi beta-gal in NIH3T3, luminescence, 90 h; inhibition, % (no concentration beside the values); hit rate 1.4% among 300,000;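 active = mean inhibition across valid replicates above about 55%, limit read from the data; inconclusive = mean below that limit but half or more replicates reach it; inactive = mean below it, under half of replicates reach it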;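 note: signal also drops with host cell toxicity which is not excluded here; 0% = plate median of DMSO wells and 100% = zero luminescence signal; higher percent means less beta-gal luminescence so fewer parasites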
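Assay system: NIH/3T3 fibroblasts plus reporter T. cruzi. Amount: NIH/3T3 cells, 5,000 per well. Buffer or medium: DMEM, 2% fetal bovine serum. Doses: compound pinned at 50 nL/well, DMSO. Schedule: ≥90 h infection period, 3 h prior cell attachment. Signal: luminescent β-galactosidase signal after 60 min lysis. Read-out: parasite load inhibition, %.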
CHOP UPR activ – activators of apoptotic arm of unfolded protein response (CHOP); hit rate 0.34% among 330,000; activation, % at 10 µM; CHO-CHOP luciferase reporter, UPR activation, luminescence; percent of tunicamycin response over DMSO baseline;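 active = at 10 µM dose, activation of 40% or more, normalized to positive control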;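 note: 100% = tunicamycin at 10 µg/mL and 0% = DMSO alone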
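assay system = CHO CHOP reporter cells | amount = 500 CHO-CHOP cells per well | buffer or medium = F12 with 10% FBS | incubation = 16-18 h cell attachment, then 6 h compound exposure, 37 °C | detection = luminescence read with Steady-Glo | read-out = percent activation relative to tunicamycin control | controls = tunicamycin high control, DMSO low control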
Dynein inh conf – dynein cargo transport inhibition, confirmation. 3617.4 GR-EGFP nuclear translocation imaging, dexamethasone-induced. AID 463116. hit rate 69% among 1,000. calls only at 20 µM. shares compounds with Dynein transport;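 active = inhibition of receptor movement into the nucleus at or above a set limit in both runs, with normal cell brightness and cell count; inconclusive = limit reached in only one run, brightness and count normal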;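 note: dexamethasone at 1 µM final in well for 30 min; nuclear minus cytoplasmic GR-EGFP mean intensity difference in channel 2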
* marks the source's active call; other numbers are inactive results; i = inactive; ? = inconclusive; · = not tested or not shown; + = active, no number. Many of the other results were omitted from the sample, so hits are more common in it than they were.

SMILES	Dynein transport	UPR XBP1 act	CHOP inhibitor	L major viab	T cruzi inh	CHOP UPR activ	Dynein inh conf
COc1ccc(/C=N/NC(=O)C2C(=O)NCC2c2ccccc2)c(OC)c1 (stereo unspecified)	-0.88	-2	9	-1	-4	-2	·
O=S1(=O)CCC(NC(=S)SCCOc2ccccc2)C1 (stereo unspecified)	-3.9*	-3	60	92*	-3	12	+
COC(=O)[C@@]1(Cc2ccccc2)[C@@H]2C(=CC(=O)[C@H]2CC(=O)C(=O)N(C)C)CN1C(=O)c1ccccc1	-5.2*	-1	44	100*	23	4	+
O=C1/C(=C\c2ccc(O)c(O)c2)N=C2CCCCCN12	-0.74	16	3	·	-10	6	·
CCOC(=O)N1C/C(=C\c2ccccc2)C(=O)/C(=C/c2ccccc2)C1	-4.9*	·	55	·	53	·	+
N#CC(C#N)=C1NC2(CCCCC2)Cc2ccccc21	0.45	-3	20	·	-1	1	·
Cc1ccccc1OCCN1CCCC1	·	-1	·	·	7	2	·
CCOc1ccc(C(=O)Nc2ccccc2C#N)cc1[N+](=O)[O-]	-0.18	-1	4	14	-15	0	·
Cc1ccc(NC(=O)CSCC(=O)N2CCN(Cc3ccc4c(c3)OCO4)CC2)cc1	·	-4	·	·	0	0	·
O=C(COc1ccc(Br)cc1)OCCN1CCCCC1	·	-4	·	·	-5	5	·
COc1ccccc1CN(C)C(=O)c1ccc(S(=O)(=O)Nc2c(C)n(C)n(-c3ccccc3)c2=O)cc1	·	-2	·	·	·	0	·
O=[N+]([O-])c1ccc(C2=NN(c3ccccc3)C(c3ccco3)C2)cc1 (stereo unspecified)	-8.2	·	5	·	19	·	i
COc1ccc(Cl)cc1C(=O)Nc1cccnc1Cl	·	3	·	·	-7	3	·
CCC1CCCCN1C(=O)CCn1c(=O)oc2ccccc21 (stereo unspecified)	·	-1	·	·	3	3	·
Nc1nc(Sc2c([N+](=O)[O-])cc(C(F)(F)F)cc2[N+](=O)[O-])n[nH]1	-7.1*	-6	5	·	10	15	+
CCN(Cc1ccc2c(c1)OCCO2)C(=O)CSc1nc(C)nc2sc(C)c(C)c12	·	-3	·	·	·	-1	·
Cn1c(NCc2cc(Br)ccc2O)nc2ccccc21	-0.69	0	0	22	-12	1	·
COc1ccc(NC(=O)CCc2nc3ccccc3s2)c(OC)c1	-5.7*	-1	17	5	10	-2	i
CCOC(=O)COc1ccc2ccccc2c1/C=C/[N+](=O)[O-]	-4.8*	·	109*	90*	11	·	+
CCCCN1C(=O)/C(=C/C=C2\Oc3ccccc3N2CC)SC1=S	-4.6	·	29	-2	12	·	+
CN(CC(=O)Nc1cccc(F)c1)CC(=O)Nc1ccccc1Oc1ccccc1	·	-4	·	·	-7	2	·
O=C(O)c1ccc(C=C(c2nc3ccccc3s2)c2nc3ccccc3s2)cc1	-4.6*	2	10	11	-14	0	+
Cc1ccc(/C=C/C(=O)NCC2COc3ccccc3O2)o1 (stereo unspecified)	-6.6*	-2	-66	0	-14	0	+
COc1ccccc1C(CNC(=O)CCNC(=O)c1ccccc1Cl)N1CCCC1 (stereo unspecified)	·	-3	·	·	-14	0	·
CC(C)(C)c1cc(C2=CSC3=NCCN23)cc(C(C)(C)C)c1O	·	-5	·	·	30	2	·
SMILES	Dynein transport	UPR XBP1 act	CHOP inhibitor	L major viab	T cruzi inh	CHOP UPR activ	Dynein inh conf
CCC(=O)NNC(=S)NC(=O)c1ccc(C)cc1	0.13	2	44	-8	-2	1	·
CC1(C)Cc2c(C#N)c(NC3CCCCC3)nc(-c3ccco3)c2CO1	-4.3*	0	-31	3	9	1	i
CCOC(=O)CNC(=S)N(Cc1ccccc1)Cc1cccnc1	-1.4	-1	33	15	35	-1	·
CC1=NNC(=O)/C1=C\c1cn(-c2ccccc2)nc1-c1ccccc1	-3.9*	·	108*	100*	-6	·	i
NC(=O)N/N=C/c1c(Sc2nnnn2-c2ccccc2)nc2ccccn2c1=O	-5.3*	-4	-7	·	15	7	i
COc1ccc(C2C(C#N)=C(N)Oc3c2sc2nc(C)cc(C)c32)cc1 (stereo unspecified)	-3.9*	-2	-45	100*	36	0	i
CCCN1C(=O)/C(=C/C=C2\N(CC)c3ccccc3C2(C)C)SC1=S	-7.9	-3	54	14	37	0	i
Cc1nc2c3ccccc3nc(NNC(=O)CCC(=O)NCCN3CCN(c4ccccc4)CC3)n2n1	·	0	·	·	-5	1	·
O=c1c(Cl)cc(Cl)nn1-c1ccccc1	-3.5*	0	-33	71*	11	3	+
N#CC(C#N)=C1C=CC=CN1/C(=C\c1ccco1)C(=O)c1ccc(Br)cc1	-4.8*	·	109*	24	·	·	+
COc1ccc(CC(=O)n2[nH]c(=O)ccc2=O)cc1OC	-3.6*	-1	4	·	-14	0	i
Cn1nnnc1SC1CC(=O)N(c2ccccc2)C1=O (stereo unspecified)	-4.6*	0	-6	-2	66*	1	+
COc1ccc(N2CCN(C(=O)CSc3ccccc3)CC2)cc1	1.8	-1	-1	-2	9	1	·
COc1cc(N2C(=O)C=CC2=O)c(OC)cc1Cl	-5.1*	-5	-3	·	16	28	+
Cc1ccc(N=CC2=C(O)CC(c3cccc(Cl)c3)CC2=O)cc1 (stereo unspecified)	0.19	-1	29	-7	-35	2	·
Cc1nn(C)c(C(=O)Sc2cccc(Cl)c2)c1[N+](=O)[O-]	-3.9*	27	61	·	14	10	+
COc1ccc(/C=N/N2CCN(c3ccncc3S(=O)(=O)N3CCCCC3)CC2)cc1	-0.26	-4	-19	36	9	1	·

Compound activity as filed in PubChem BioAssay.
